Here are results for 34 compounds from ChEMBL document CHEMBL4411279, “Synthesis of new chalcone-based homoserine lactones and their antiproliferative activity evaluation” (Eur J Med Chem, 2019).

Common to all, as to type: functional, cell-based
For one test, the system named is MGC-803. The test is described as follows: Antiproliferative activity against human MGC803 cells after 72 hrs by MTT assay. The conditions noted are these: MGC-803, 72 h. The method, boiled down:
(§1)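 Cells seeded 3,000/well, after 24 h medium replaced with compound at 64, 32, 16, 8, 4, 2, 1, 0.5 µM; 72 h exposure, MTT read-out at 570 nm; IC50 given as mean ± SD.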

A further test deals with PC-3. Description: Antiproliferative activity against human PC3 cells after 72 hrs by MTT assay. The settings on record: PC-3, 72 h. The procedure, abridged:
as §1

A further test has as its system MCF7. The test is described as follows: Antiproliferative activity against human MCF7 cells after 72 hrs by MTT assay. The settings on record: MCF7, 72 h. The procedure, abridged:
as §1

The subject of another test is DU-145. The test is described as follows: Antiproliferative activity against human DU145 cells after 72 hrs by MTT assay. The settings on record: DU-145, 72 h. The method, boiled down: as §1

A value given as a limit tells only on which side of the number the result lay.

As for `O=C(CNc1ccc(Br)cc1)N[C@H]1CCOC1=O`, the IC50 with MGC-803, in the test with PC-3, in the test with MCF7 and in the test on DU-145 was more than 64 µM each time.
For the compound `O=C1OCC[C@@H]1NC(=S)SCCOc1cccc2ccccc12`, the IC50 with MGC-803, in the test with PC-3, in the test on MCF7 and in the test on DU-145 was more than 64 µM in each case.
In the case of `CCCCCCCCCCSC(=S)N[C@H]1CCOC1=O`, the IC50 in the test on MGC-803, in the test with PC-3, in the test on MCF7 and with DU-145 was more than 64 µM in each case.
For `O=C1OCC[C@@H]1NC(=S)SCCOc1ccccc1[N+](=O)[O-]`, the IC50 in the test on MGC-803 is 47 µM; in the test with PC-3, 24 µM; in the test with MCF7, more than 64 µM; in the test on DU-145, 33.4 µM.
In the same order, the values of `Cc1cc(Cl)ccc1NCC(=O)N[C@H]1CCOC1=O` are more than 64 µM, more than 64 µM, more than 64 µM and more than 64 µM.
In the same order, the values of `O=C(CNc1ccc(Cl)cc1Cl)N[C@H]1CCOC1=O` are more than 64 µM, more than 64 µM, more than 64 µM and more than 64 µM.
The matching figures for `O=C1OCC[C@@H]1NC(=S)SCCOc1ccc([N+](=O)[O-])cc1`: more than 100 µM, 32.5 µM, more than 64 µM and 31 µM.
As for `O=C(CNc1ccccc1)N[C@H]1CCOC1=O`, the IC50 with MGC-803, with PC-3, in the test on MCF7 and in the test with DU-145 was more than 64 µM each time.
Turning to `O=C(CNc1ccc(F)cc1)N[C@H]1CCOC1=O`, the IC50 with MGC-803, with PC-3, with MCF7 and with DU-145 was more than 64 µM in each case.
Regarding `O=C(COc1ccc(C(=O)/C=C/c2ccccc2)cc1)N[C@H]1CCOC1=O`, the IC50 with MGC-803 was more than 64 µM; in the test on PC-3 it was 56.8 µM; in the test with MCF7, more than 64 µM; in the test with DU-145 it was 48.3 µM.
In the case of `O=C(CNc1ccccc1Cl)N[C@H]1CCOC1=O`, the IC50 with MGC-803, with PC-3, in the test on MCF7 and in the test with DU-145 was more than 64 µM each time.
For the compound `CC(C)c1ccc(/C=C/C(=O)c2ccc(OCC(=O)N[C@H]3CCOC3=O)cc2)cc1`, the IC50 in the test with MGC-803 turned out to be 16.8 µM; in the test with PC-3, 4.66 µM; in the test with MCF7 it was 23.4 µM; in the test with DU-145 it was 13.1 µM.
Turning to `O=C1OCC[C@@H]1NC(=S)SCCOc1ccccc1Cc1ccccc1`, the IC50 in the test with MGC-803 is 32.3 µM; in the test on PC-3, more than 64 µM; in the test on MCF7, 39.5 µM; in the test with DU-145, more than 64 µM.
As for `O=C(COc1ccc(C(=O)/C=C/c2cccc(Br)c2)cc1)N[C@H]1CCOC1=O`, the IC50 is 11.9 µM with MGC-803, 7.89 µM in the test on PC-3, 28.3 µM in the test with MCF7 and 9.8 µM in the test on DU-145.
In the case of `CC(C)(C)c1ccc(/C=C/C(=O)c2ccc(OCC(=O)N[C@H]3CCOC3=O)cc2)cc1`, the IC50 with MGC-803 worked out at 17.2 µM; with PC-3, 10.6 µM; with MCF7 it was 16.4 µM; in the test on DU-145, 6.57 µM.
For `O=C(COc1ccc(C(=O)/C=C/c2ccc(Cl)cc2Cl)cc1)N[C@H]1CCOC1=O`, the IC50 in the test on MGC-803 came out at 26.5 µM; in the test with PC-3, 8.04 µM; with MCF7, 34.4 µM; in the test on DU-145, 8.61 µM.
Take `COc1ccccc1/C=C/C(=O)c1ccc(OCC(=O)N[C@H]2CCOC2=O)cc1`: the IC50 is 39.4 µM in the test on MGC-803, 7.24 µM in the test with PC-3, more than 64 µM in the test with MCF7 and 10.1 µM in the test on DU-145.
With `O=C(COc1ccc(C(=O)/C=C/c2ccc(Br)cc2)cc1)N[C@H]1CCOC1=O`, the IC50 in the test on MGC-803 was 51 µM; with PC-3 it was more than 64 µM; in the test on MCF7, more than 64 µM; with DU-145, 51.7 µM.
Regarding `O=C(COc1ccc(C(=O)/C=C/c2ccccc2Br)cc1)N[C@H]1CCOC1=O`, the IC50 with MGC-803 is 12.2 µM; in the test with PC-3, 3.26 µM; in the test on MCF7, 15.2 µM; in the test on DU-145, 3.54 µM.
The matching figures for `Cc1ccc(C(C)C)c(OCCSC(=S)N[C@H]2CCOC2=O)c1`: 43.4 µM, more than 64 µM, more than 64 µM and more than 64 µM.
Turning to `O=C(COc1ccc(C(=O)/C=C/c2cccc(F)c2)cc1)N[C@H]1CCOC1=O`, the IC50 was more than 64 µM in the test with MGC-803, 23.2 µM in the test on PC-3, more than 64 µM in the test with MCF7 and 17.2 µM with DU-145.
Take `CC(C)c1ccc(NCC(=O)N[C@H]2CCOC2=O)cc1`: the IC50 in the test on MGC-803, in the test on PC-3, in the test with MCF7 and in the test with DU-145 was more than 64 µM throughout.
As to `CC(=O)c1ccc(OCCSC(=S)N[C@H]2CCOC2=O)cc1`, the 50% inhibitory concentration (IC50) is more than 64 µM in the test on MGC-803, 46.9 µM in the test on PC-3, more than 64 µM in the test with MCF7 and 32.6 µM in the test on DU-145.
Turning to `O=C(COc1ccc(C(=O)/C=C/c2ccc(F)c(F)c2)cc1)N[C@H]1CCOC1=O`, the IC50 in the test with MGC-803 is more than 64 µM; in the test with PC-3, 21.9 µM; in the test on MCF7, more than 64 µM; in the test on DU-145 it was 19.8 µM.
Turning to `O=C(CNc1cccc(Cl)c1)N[C@H]1CCOC1=O`, the IC50 with MGC-803, in the test on PC-3, in the test on MCF7 and with DU-145 was more than 64 µM each time.
Turning to `O=C(COc1ccc(C(=O)/C=C/c2cccc([N+](=O)[O-])c2)cc1)N[C@H]1CCOC1=O`, the IC50 with MGC-803 was more than 64 µM; with PC-3, 56.2 µM; in the test on MCF7 it was more than 64 µM; in the test on DU-145, 41.8 µM.
With `C=CCc1ccc(OCCSC(=S)N[C@H]2CCOC2=O)c(OC)c1`, the IC50 in the test with MGC-803 is 27.9 µM; in the test on PC-3 it was more than 64 µM; with MCF7, more than 64 µM; with DU-145, more than 64 µM.
As for `O=C(COc1ccc(C(=O)/C=C/c2ccc(F)cc2)cc1)N[C@H]1CCOC1=O`, the IC50 in the test on MGC-803 is more than 64 µM; in the test with PC-3 it was 15.6 µM; in the test on MCF7 it was more than 64 µM; with DU-145, 18.8 µM.
For the compound `O=C1OCC[C@@H]1NC(=S)SCCOc1ccc(Cl)cc1`, the IC50 was 51.1 µM in the test with MGC-803, more than 64 µM in the test with PC-3, 50.5 µM in the test on MCF7 and more than 64 µM with DU-145.
As to `O=C1OCC[C@@H]1NC(=S)SCCOc1ccccc1`, the IC50 is 53.8 µM in the test on MGC-803, more than 64 µM with PC-3, more than 64 µM in the test on MCF7 and 63.8 µM with DU-145.
For the compound `O=C(CNc1ccc(Cl)cc1)N[C@H]1CCOC1=O`, the IC50 in the test with MGC-803, in the test on PC-3, with MCF7 and in the test with DU-145 was more than 64 µM each time.
For the compound `O=C(COc1ccc(C(=O)/C=C/c2cccc(Cl)c2)cc1)N[C@H]1CCOC1=O`, the IC50 was 29.1 µM in the test with MGC-803, 4.99 µM in the test with PC-3, 20.9 µM in the test with MCF7 and 3.7 µM in the test on DU-145.
The matching figures for `O=C(CNc1ccccc1F)N[C@H]1CCOC1=O`: more than 64 µM, more than 64 µM, more than 64 µM and more than 64 µM.
Take `CCOc1ccccc1OCCSC(=S)N[C@H]1CCOC1=O`: the IC50 in the test with MGC-803 was more than 64 µM; in the test with PC-3 it was 24.1 µM; in the test on MCF7 it was more than 64 µM; in the test with DU-145, 28.2 µM.
